# Assay outcomes deposited in PubChem by Broad Institute.
# FN deposit inh: fibronectin deposition inhibition; AID 743247; hit rate 0.086% among 350,000; inhibition, % at 12.6 µM; AH1F fibroblasts, Alexa488-fibronectin deposition fluorescence, overnight;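 active means mean inhibition across replicates of 30% or more, regardless of how many single replicates reach that level; inconclusive means mean under 30% yet at least half of replicates reach 30%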;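 further: positive control wells lacked labelled fibronectin entirely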
#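 Schedule: 1 h cell adhesion before compound, then overnight fibronectin incubation; test system: AH1F fibroblast monolayer depositing Alexa488-labelled fibronectin into matrix; quantity: 10000 AH1F cells per well; probe or stimulus: fluorescent fibronectin at 24 nM final; signal: fluorescence, ex 485 nm, em 525 nm; evaluation: percent inhibition as loss of matrix-bound fibronectin fluorescence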
# SIRT5 inh: inhibitors of human sirtuin-5 desuccinylase; Q9NXA8; Purified SirT5, succinyl-peptide AMC, trypsin-coupled fluorescence; inhibition, % at 15 µM; hit rate 1.1% among 330,000; in the data active means inhibition above about 15%; inconclusive means no clear call, values can overlap the other calls
# Target sequence (Q9NXA8 whole entry, looked up): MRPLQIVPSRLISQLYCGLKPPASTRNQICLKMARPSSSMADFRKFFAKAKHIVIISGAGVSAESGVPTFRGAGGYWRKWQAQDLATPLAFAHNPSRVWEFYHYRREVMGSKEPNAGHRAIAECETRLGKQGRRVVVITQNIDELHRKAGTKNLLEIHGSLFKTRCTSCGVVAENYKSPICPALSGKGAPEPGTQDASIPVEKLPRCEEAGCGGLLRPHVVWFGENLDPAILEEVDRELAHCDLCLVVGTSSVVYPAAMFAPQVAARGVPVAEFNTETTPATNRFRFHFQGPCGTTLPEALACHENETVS
# E-sel inducer: induces E-selectin expression in human endothelial cells. activation, % at 7.58 µM. HUVEC E-selectin immunofluorescence imaging; normalized: neutral wells 0, TNF-alpha wells 100. hit rate 0.37% among 260,000. AID 686992. P16581;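 active means mean E-selectin-positive cell signal at least 10% of the positive control, reached in at least 60% of replicates, without over 20% cell loss; inconclusive means no rule given, readout overlaps actives, possibly toxicity-flagged; inactive means the rest, including those meeting only one limit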
#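 Test system: HUVEC | Signal: Immunofluorescence imaging | Read-out: Percent E-selectin-positive cells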
# rRNA inh HTS: selective bacterial rRNA inhibition in E. coli. E. coli WT GFP vs humanized-ribosome RFP mutants, fluorescence, 24 h; active compounds read low; DMSO median 0, no signal -100. GFP signal change (wild-type ribosome), % (concentration not given with the values). hit rate 1.6% among 350,000;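 active means significant combined selectivity score with lowered wild-type GFP, culture density cut under 30%, mutant RFP and density less affected; inactive means any of these conditions unmet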
# FGF22 binding: shifts melting point of recombinant human FGF22; activity (Tm shift, normalised), % at 9.99 µM; recombinant FGF22 thermal shift, SYPRO orange fluorescence; percent of sucrose octasulfate shift, DMSO zero; Q9HCT0; AID 651658; hit rate 1.5% among 340,000;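 active means mean Tm shift, scaled 0 neutral to 100 positive control, at about 1.3% or above, every replicate too, limit read from the data; inconclusive means no clear call, values can overlap the other calls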
# Target sequence (Q9HCT0 whole entry, looked up): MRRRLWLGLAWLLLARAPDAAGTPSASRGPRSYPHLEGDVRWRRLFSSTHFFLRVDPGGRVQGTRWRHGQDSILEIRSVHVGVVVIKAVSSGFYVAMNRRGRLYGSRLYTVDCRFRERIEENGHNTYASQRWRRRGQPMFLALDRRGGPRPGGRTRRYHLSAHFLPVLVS
# Statin myotox sup: protects C2C12 myotubes from simvastatin toxicity; AID 602340; ATP luminescence, 48 h; scaled: DMSO 0, geranylgeraniol control 100; hit rate 0.78% among 330,000; rescue of ATP level, % at 7.49 µM;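 active means mean ATP rescue above about 67%, or every replicate alone reaching that limit, limit read from the data, passing the limit was not always enough; inconclusive means no clear call, values can overlap the other calls; inactive means mean under the limit and some replicate under it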;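 further: myotubes were challenged with 10 µM simvastatin during compound exposure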
# Active calls of the source: *; u = inconclusive; x = no result given; ! = not confirmed by another sample. Sampled rows, rich in hits. Any-hit rate of the full collection: about 4%.
SMILES,FN deposit inh,SIRT5 inh,E-sel inducer,rRNA inh HTS,FGF22 binding,Statin myotox sup
COc1ccc(-c2cc(C(=O)NN)[nH]n2)cc1OC,1,0,4,-22*,0,x
C[C@H](CO)N1C[C@H](C)[C@H](CN(C)Cc2ccc(Oc3ccccc3)cc2)Oc2ccc(NC(=O)Nc3ccccc3)cc2C1=O,x,10,1,-1,0,-45
CC(C)NC(=O)N(C)C[C@H]1Oc2ccc(NC(=O)CCCCCC(=O)Nc3ccccc3N)cc2CC(=O)N([C@@H](C)CO)C[C@@H]1C,x,-1,2,4,-1,-23
Cc1ccc2nc(-c3ccc(NC(=S)NC4CC(C)(C)NC(C)(C)C4)cc3)sc2c1,-10,-14,8,-37,43*,1
COc1ccc(CNC(=O)N(C)C[C@@H]2OCc3ccccc3-c3c(n(C)c4ccccc34)C(=O)N([C@@H](C)CO)C[C@@H]2C)cc1,-4,-1,-6,-19*!,0,x
C[C@@H]1CN([C@@H](C)CO)C(=O)c2cc(NC(=O)Cn3cnnn3)ccc2O[C@H]1CN(C)C(=O)Nc1ccc2c(c1)OCO2,-13,-2,0,0,0,-22
CN(C)CCCNC(=O)C[C@H]1CC[C@@H](NS(=O)(=O)c2ccc(F)cc2)[C@H](CO)O1,x,1,0,5,0,1
CN(C)/C=C(/C(=O)c1ccc(Cl)c(Cl)c1)S(C)(=O)=O,5,10,3,7,44*,5
COc1cccc(-c2ccc3n(c2=O)C[C@H]2[C@H](CO)[C@@H](C(=O)NC4CCC4)[C@@H]3N2C)c1,x,-6,0,1,0,-2
COc1cc(C2C(C#N)=C(N)Oc3c2ccc2ccccc32)ccc1OCC(=O)Nc1cccc(C)c1 (centres undefined),5,-1,x,17,0,x
CCCC#Cc1ccc([C@@H]2[C@H]3CN(CC4CC4)CCCCN3[C@H]2CO)cc1,x,x,0,5,x,x
Cc1ccc(S(=O)(=O)N(C)C[C@@H]2Oc3ccc(NC(=O)Nc4c(C)noc4C)cc3C(=O)N([C@H](C)CO)C[C@@H]2C)cc1,x,16*,1,-2,0,-4
c1csc(CNc2ncnc3ccc(-c4ccc5c(c4)OCO5)cc23)c1,7,4,0,9,44*,-8
CSc1ccccc1NC(=S)N/N=C/c1cccn1Cc1ccc(F)cc1,1,-3,1,-21*,0,x
CC(C)NC(=O)N(C)C[C@H]1Oc2cc(Br)ccc2S(=O)(=O)N([C@H](C)CO)C[C@@H]1C,-1,2,0,2,0,-8
C[C@@H]1CN([C@@H](C)CO)C(=O)c2cc(NC(=O)Nc3ccc4c(c3)OCO4)ccc2O[C@@H]1CN(C)C(=O)Nc1ccc(F)cc1,x,x,-3,2,0,-2
C[C@@H]1CN([C@@H](C)CO)C(=O)Cc2cc(NC(=O)Nc3ccc(F)cc3)ccc2O[C@@H]1CN(C)S(=O)(=O)c1cn(C)cn1,x,x,73*,2,x,10
CCOC(=O)C1(Cc2ccccc2C)CCCN(C(=O)c2cc(CC)nn2C)C1 (centres undefined),1,-5,4,-15,43*,x
C=CCN1C(=O)C2(NNc3ccccc3O2)c2ccccc21 (centres undefined),x,x,x,x,x,12
O=C(N/N=C/c1ccc[nH]1)c1cc(-c2ccc(Cl)cc2)nc2ccccc12,0,-1,-2,-38*,41,x
Cc1ccc(OCC(=O)NNC(=O)C2CCN(c3ncnc4sc(C)c(C)c34)CC2)cc1,-7,2,2,-17,0,4
COc1ccc(N2CN=C3SCC(=O)N3C2)cc1,2,x,-1,x,x,106*
COc1cc(Cl)ccc1NC(=O)COc1ccccc1C(=O)N1CCN(c2ccc(O)cc2)CC1,x,x,x,x,x,122*
O=C(CCOc1ccccc1)N1CCN(S(=O)(=O)c2cccs2)CC1,x,x,x,x,x,78*
CC(C)(C)n1nnnc1C(c1cccc(C(F)(F)F)c1)N1CCOCC1 (centres undefined),x,1,x,8,0,x
SMILES,FN deposit inh,SIRT5 inh,E-sel inducer,rRNA inh HTS,FGF22 binding,Statin myotox sup
CN(Cc1ccccc1F)C(=O)c1ccc(NS(=O)(=O)c2ccc3[nH]c(=O)[nH]c3c2)cc1,15,31*,0,-5,0,9
Cc1ccc(C2=NCCn3c2c2ccc(C(F)(F)F)cc2[n+]3[O-])cc1,-9,0,0,3,43*,12
COc1ccc(C(=O)N/N=C/c2ccc(N3CCOCC3)s2)cc1OC,3,9,x,-16*,-1,-16
Oc1ccc(Cl)cc1Sc1cc(Cl)ccc1O,13,5,-1,x,2.3*,14
C[C@H](CO)N1C[C@H](C)[C@@H](CN(C)Cc2ccc(Oc3ccccc3)cc2)Oc2ccc(NC(=O)Nc3ccc(C(F)(F)F)cc3)cc2CC1=O,x,x,36*,2,1,49
O=C(O)/C=C/c1cn(-c2ccccc2)nc1-c1ccccc1,-10,1,0,-9,0,90*
O=C1C(c2ccccc2)C(c2ccccc2)NC(c2ccccc2)C1c1ccccc1 (centres undefined),2,x,x,x,x,111*
C[C@H]1CN([C@@H](C)CO)C(=O)c2cccc(NC(=O)C3CCCCC3)c2O[C@@H]1CN(C)C(=O)Nc1ccc2c(c1)OCO2,x,5,0,2,0,11
COc1ccc(NC(=O)Nc2cccc3c2O[C@@H](CN(C)Cc2ccc(Oc4ccccc4)cc2)[C@H](C)CN([C@@H](C)CO)C3=O)cc1,x,16*,-3,-4,0,39
C=CCOc1cccc(C2C(C(=O)c3ccco3)=C(O)C(=O)N2Cc2cccnc2)c1 (centres undefined),2,-1,33*,0,0,4
CN1CCN(C(=S)NC(=O)/C=C/c2ccccc2Cl)CC1,-2,3,x,-6,43*,x
CNC(=O)C[C@H]1CC[C@@H]2[C@@H](COc3ccc(NC(=O)Nc4cccc(Cl)c4)cc3C(=O)N2C)O1,1,-4,0,-14,0,11
COc1ccc(N=Nc2cc(C)c(O)c(CN3CCCCC3)c2)cc1,2,1,1,-27*,0,4
C[C@@H]1CCCCO[C@H](CN(C)C(=O)Nc2ccc(C(F)(F)F)cc2)[C@H](C)CN([C@@H](C)CO)C(=O)c2cc(NC(=O)Nc3ccc(C(F)(F)F)cc3)ccc2O1,-1,x,0,-1,0,x
C[C@H]1CN([C@@H](C)CO)C(=O)Cc2cc(NC(=O)c3ccncc3)ccc2O[C@H]1CN(C)CC1CCCCC1,x,11,0,-1,0,3
CO[C@@H]1CN(C)C(=O)c2ccc(NC(=O)C3CCCC3)cc2OC[C@H](C)N(C(=O)CC2CC2)C[C@@H]1C,6,2,0,0,0,5
CCc1ccc(NC(=O)CSc2nc3ccsc3c(=O)n2CCCCCC(=O)O)cc1,-5,-3,5,0,43*,x
COc1ccc(NC(=O)CC2C(=O)N(c3cccc(OC)c3)C(=O)N2CCC(C)C)cc1 (centres undefined),3,x,x,x,x,93*
C[C@H]1CN([C@@H](C)CO)C(=O)c2cc(NC(=O)Nc3ccc(F)cc3)ccc2O[C@@H]1CN(C)S(=O)(=O)c1cn(C)cn1,x,6,0,-1,0,-21
